Key:
[1] = test system: Human immunodeficiency virus 1; experiment: Antiviral activity against HIV-1 NL4-3 infected in MT4 cells assessed inhibition of viral replication measured on day 4 postinfection by ELISA; assay type: functional, organism-based; conditions: Human immunodeficiency virus 1, NL4-3, MT4, 96 h
Procedure, shortened: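 MT4 cells infected with HIV-1 NL4-3 at MOI 0.001 in presence of graded compound concentrations; fresh compound-containing medium added 48 h post-infection to sustain growth. Viral replication read on day 4 by p24 ELISA; EC50 = concentration giving 50% inhibition of replication.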

[2] = Cytotoxicity against human MT4 cells by cell-titer Glo assay; assay type: cell-based
Procedure, shortened: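 MT4 cells cultured in parallel with antiviral cultures; viability read by luminescent ATP quantitation (CellTiter-Glo). CC50 = concentration reducing viability by 50%.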

SMILES | EC50 [1] [µM] | CC50 [2] [µM]
C=C(C)[C@@H]1CC[C@]2(C(=O)O)CC[C@]3(C)[C@H](CC[C@@H]4[C@@]5(C)C[C@@H](F)[C@H](OC(=O)CC(C)(C)C(=O)O)C(C)(C)[C@@H]5CC[C@]43C)[C@@H]12 | > 17 | > 17
C=C(C)[C@@H]1CC[C@]2(C(=O)O)CC[C@]3(C)[C@H](CC[C@@H]4[C@@]5(C)CC[C@H](OC(=O)C(F)(F)C(F)(F)C(=O)O)C(C)(C)[C@@H]5CC[C@]43C)[C@@H]12 | > 6 | > 6
C=C(CC(F)(F)F)[C@@H]1CC[C@]2(C(=O)O)CC[C@]3(C)[C@H](CC[C@@H]4[C@@]5(C)CC[C@H](OC(=O)CC(C)(C)C(=O)O)C(C)(C)[C@@H]5CC[C@]43C)[C@@H]12 | 0.097 | > 6
C=C(C)[C@@H]1CC[C@]2(C(=O)OCCc3cccc(C(F)(F)F)c3)CC[C@]3(C)[C@H](CC[C@@H]4[C@@]5(C)CC[C@H](OC(=O)CC(C)(C)C(=O)O)C(C)(C)[C@@H]5CC[C@]43C)[C@@H]12 | 3 | > 5
C=C(C)[C@@H]1CC[C@]2(C(=O)OCCC3CC3)CC[C@]3(C)[C@H](CC[C@@H]4[C@@]5(C)C[C@@H](F)[C@H](OC(=O)CC(C)(C)C(=O)O)C(C)(C)[C@@H]5CC[C@]43C)[C@@H]12 | 1.1 | > 6
C=C(C)[C@@H]1CC[C@]2(C(=O)OC)CC[C@]3(C)[C@H](CC[C@@H]4[C@@]5(C)C[C@@H](C(F)(F)F)[C@H](OC(=O)CC(C)(C)C(=O)O)C(C)(C)[C@@H]5CC[C@]43C)[C@@H]12 | > 6 | > 6

More lines, main results first:

EC50 [1] [µM] | SMILES | CC50 [2] [µM]
> 16 | C=C(C)[C@@H]1CC[C@]2(C(=O)OC)CC[C@]3(C)[C@H](CC[C@@H]4[C@@]5(C)C[C@@H](F)[C@H](OC(=O)CC(C)(C)C(=O)O)C(C)(C)[C@@H]5CC[C@]43C)[C@@H]12 | > 16
> 6 | C=C(C)[C@@H]1CC[C@]2(C(=O)O)CC[C@]3(C)[C@H](CC[C@@H]4[C@@]5(C)CC[C@H](OC(=O)C(F)(F)C(F)(F)C(F)(F)C(=O)O)C(C)(C)[C@@H]5CC[C@]43C)[C@@H]12 | > 6
0.075 | C=C(C)[C@@H]1CC[C@]2(C(=O)O)CC[C@]3(C)[C@H](CC[C@@H]4[C@@]5(C)CC[C@H](OC(=O)CC(C)(C)C(=O)O)C(C)(C)[C@@H]5CC[C@]43C)[C@@H]12 [BEVIRIMAT] | > 17
0.31 | C=C(C)[C@@H]1CC[C@]2(C(=O)OCC3CCC(F)(F)CC3)CC[C@]3(C)[C@H](CC[C@@H]4[C@@]5(C)CC[C@H](OC(=O)CC(C)(C)C(=O)O)C(C)(C)[C@@H]5CC[C@]43C)[C@@H]12 | > 6
